One block for each compound: values may come before it.
Key:
Format in all cases: ADME
[1] = target: Cytochrome P450 3A5 (Homo sapiens, UniProt P20815); assay: Drug level of the compound assessed as recombinant CYP3A5 (unknown origin)-mediated metabolite formation treated with budesonide by MS/MS analysis; conditions: recombinant enzyme
Outline: (§1)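 Metabolite profiling used 50 pmol recombinant P450 (with reductase and cytochrome b5) and 100 μM substrate in 30 mM potassium phosphate (pH 7.4). Reactions were started with 1.3 mM NADPH at 37°C, with no-NADPH negative controls. They were stopped with cold acetonitrile, deproteinized by centrifugation, and metabolites were extracted on C-18 cartridges for MS analysis.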

[2] = target: Cytochrome P450 3A7 (Homo sapiens, UniProt P24462); assay: Drug level of the compound assessed as recombinant CYP3A7 (unknown origin)-mediated metabolite formation treated with budesonide by MS/MS analysis; conditions: recombinant enzyme; outline: as §1
Chain of Cytochrome P450 3A7 (P24462 whole entry): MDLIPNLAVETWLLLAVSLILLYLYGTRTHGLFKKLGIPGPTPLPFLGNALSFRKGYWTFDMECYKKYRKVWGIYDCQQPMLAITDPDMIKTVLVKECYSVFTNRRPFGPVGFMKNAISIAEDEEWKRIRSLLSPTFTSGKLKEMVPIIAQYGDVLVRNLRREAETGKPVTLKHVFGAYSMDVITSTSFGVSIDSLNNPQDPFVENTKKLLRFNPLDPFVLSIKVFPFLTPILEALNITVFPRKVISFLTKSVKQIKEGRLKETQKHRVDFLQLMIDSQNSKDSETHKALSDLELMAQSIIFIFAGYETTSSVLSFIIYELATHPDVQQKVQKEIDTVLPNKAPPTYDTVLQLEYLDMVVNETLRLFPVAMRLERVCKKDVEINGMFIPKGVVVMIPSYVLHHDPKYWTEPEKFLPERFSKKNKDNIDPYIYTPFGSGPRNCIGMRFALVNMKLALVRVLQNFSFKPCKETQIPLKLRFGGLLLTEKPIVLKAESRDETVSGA

[3] = target: T1, Cytochrome P450 3A4 (Homo sapiens, UniProt P08684); assay: Drug level of the compound assessed as recombinant CYP3A4 (unknown origin)-mediated metabolite formation treated with budesonide by MS/MS analysis; conditions: recombinant enzyme; outline: as §1
T1 sequence (P08684 whole entry): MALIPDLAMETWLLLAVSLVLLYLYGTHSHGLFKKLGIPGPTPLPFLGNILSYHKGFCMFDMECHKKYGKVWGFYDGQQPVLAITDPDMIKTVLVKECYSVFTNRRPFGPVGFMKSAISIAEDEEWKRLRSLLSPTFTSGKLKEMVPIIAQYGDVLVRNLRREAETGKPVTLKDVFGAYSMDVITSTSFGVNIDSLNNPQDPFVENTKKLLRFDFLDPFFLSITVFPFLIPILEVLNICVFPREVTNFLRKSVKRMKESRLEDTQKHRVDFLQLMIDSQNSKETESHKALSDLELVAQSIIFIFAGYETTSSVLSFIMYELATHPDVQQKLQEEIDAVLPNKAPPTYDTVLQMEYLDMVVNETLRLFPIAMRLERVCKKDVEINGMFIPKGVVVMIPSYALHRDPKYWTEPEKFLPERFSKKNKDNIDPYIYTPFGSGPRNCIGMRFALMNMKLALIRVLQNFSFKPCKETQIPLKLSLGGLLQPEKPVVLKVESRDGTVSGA

[4] = target: T1, Cytochrome P450 3A4; assay: Drug metabolism assessed as recombinant CYP3A4 (unknown origin)-mediated 6beta-hydroxy, 21-carboxy triamcinolone acetonide metabolite retention time by MS/MS analysis; conditions: recombinant enzyme; outline: as §1
[5] = target: T1, Cytochrome P450 3A4; assay: Drug level of the compound assessed as recombinant CYP3A4 (unknown origin)-mediated metabolite formation treated with triamcinolone acetonide by MS/MS analysis; conditions: recombinant enzyme; outline: as §1
[6] = target: T1, Cytochrome P450 3A4; assay: Drug metabolism assessed as recombinant CYP3A4 (unknown origin)-mediated delta6-flunisolide metabolite retention time by MS/MS analysis; conditions: recombinant enzyme; outline: as §1
[7] = target: T1, Cytochrome P450 3A4; assay: Drug level of the compound assessed as recombinant CYP3A4 (unknown origin)-mediated metabolite formation treated with flunisolide by MS/MS analysis; conditions: recombinant enzyme; outline: as §1
[8] = target: T1, Cytochrome P450 3A4; assay: Drug metabolism assessed as recombinant CYP3A4 (unknown origin)-mediated 21-carboxy flunisolide metabolite retention time by MS/MS analysis; conditions: recombinant enzyme; outline: as §1
[9] = target: T1, Cytochrome P450 3A4; assay: Drug metabolism assessed as recombinant CYP3A4 (unknown origin)-mediated 21-carboxy triamcinolone acetonide metabolite retention time by MS/MS analysis; conditions: recombinant enzyme; outline: as §1
[10] = target: T1, Cytochrome P450 3A4; assay: Drug metabolism assessed as recombinant CYP3A4 (unknown origin)-mediated 21-nortriamcincolone acetonide metabolite retention time by MS/MS analysis; conditions: recombinant enzyme; outline: as §1
[11] = target: T1, Cytochrome P450 3A4; assay: Drug metabolism assessed as recombinant CYP3A4 (unknown origin)-mediated delta6-triamcinolone acetonide metabolite retention time by MS/MS analysis; conditions: recombinant enzyme; outline: as §1
[12] = target: T1, Cytochrome P450 3A4; assay: Drug metabolism assessed as recombinant CYP3A4 (unknown origin)-mediated 17beta-carboxy fluticasone propionate metabolite retention time by MS/MS analysis; conditions: recombinant enzyme; outline: as §1
[13] = target: T1, Cytochrome P450 3A4; assay: Drug level of the compound assessed as recombinant CYP3A4 (unknown origin)-mediated metabolite formation treated with fluticasone propionate by MS/MS analysis; conditions: recombinant enzyme; outline: as §1
[14] = target: T1, Cytochrome P450 3A4; assay: Drug metabolism assessed as recombinant CYP3A4 (unknown origin)-mediated 6beta-hydroxy triamcinolone acetonide metabolite retention time by MS/MS analysis; conditions: recombinant enzyme; outline: as §1
[15] = target: T1, Cytochrome P450 3A4; assay: Drug metabolism assessed as recombinant CYP3A4 (unknown origin)-mediated 16alpha-hydroxy prednisolone metabolite formation by MS/MS analysis; conditions: recombinant enzyme
[16] = target: CYP3A4 (Homo sapiens, UniProt P08684); assay: Activity at recombinant CYP3A4 (unknown origin) assessed as half life at 1 uM by LC-MS analysis
Chain of CYP3A4 (P08684 whole entry): as above
Outline: (§2)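 Recombinant P450 co-expressing P450 reductase and cytochrome b5, 10 pmol, with 1 μM substrate in 30 mM potassium phosphate (pH 7.4). Started with 1.3 mM NADPH at 37°C; no-NADPH negative controls. Samples at 0–20 min were quenched in cold acetonitrile with prednisolone internal standard and run by LC/MS, in triplicate. Parent/IS ratio vs time fitted to one-phase exponential decay; t1/2 = 0.69/kobs.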

[17] = target: CYP3A5 (Homo sapiens, UniProt P20815); assay: Activity at recombinant CYP3A5 (unknown origin) assessed as half life at 1 uM by LC-MS analysis; outline: as §2
Chain of CYP3A5 (P20815 whole entry): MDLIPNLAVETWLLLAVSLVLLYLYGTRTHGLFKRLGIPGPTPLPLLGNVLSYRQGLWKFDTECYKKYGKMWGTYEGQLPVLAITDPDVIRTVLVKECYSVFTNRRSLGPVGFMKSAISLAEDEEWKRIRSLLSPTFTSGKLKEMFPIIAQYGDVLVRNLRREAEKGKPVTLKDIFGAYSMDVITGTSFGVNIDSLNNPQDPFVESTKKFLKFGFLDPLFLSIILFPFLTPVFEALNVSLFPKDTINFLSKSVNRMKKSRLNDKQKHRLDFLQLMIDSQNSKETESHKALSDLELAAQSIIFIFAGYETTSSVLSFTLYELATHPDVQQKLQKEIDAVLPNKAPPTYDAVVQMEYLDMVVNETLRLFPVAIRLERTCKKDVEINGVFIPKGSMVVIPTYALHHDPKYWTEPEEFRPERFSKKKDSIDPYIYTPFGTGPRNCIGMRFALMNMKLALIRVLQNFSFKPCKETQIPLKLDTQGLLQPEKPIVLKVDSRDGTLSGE

[18] = target: CYP3A7 (Homo sapiens, UniProt P24462); assay: Activity at recombinant CYP3A7 (unknown origin) assessed as half life at 1 uM by LC-MS analysis; outline: as §2
Chain of CYP3A7 (P24462 whole entry): as the sequence (P24462 whole entry) above

[19] = target: T1, Cytochrome P450 3A4; assay: Drug metabolism assessed as recombinant CYP3A4 (unknown origin)-mediated delta6-budesonide metabolite formation by MS/MS analysis; conditions: recombinant enzyme; outline: as §1
[20] = target: T1, Cytochrome P450 3A4; assay: Drug metabolism assessed as recombinant CYP3A4 (unknown origin)-mediated 16alpha-hydroxy prednisolone metabolite formation by MS/MS analysis in presence of esterase inhibitor; conditions: recombinant enzyme
[21] = target: T1, Cytochrome P450 3A4; assay: Drug metabolism assessed as recombinant CYP3A4 (unknown origin)-mediated 6beta-hydroxy budesonide metabolite formation by MS/MS analysis; conditions: recombinant enzyme; outline: as §1
[22] = target: T1, Cytochrome P450 3A4; assay: Drug metabolism assessed as recombinant CYP3A4 (unknown origin)-mediated 23-hydroxy budesonide metabolite formation by MS/MS analysis; conditions: recombinant enzyme; outline: as §1
[23] = target: T1, Cytochrome P450 3A4; assay: Drug metabolism assessed as recombinant CYP3A4 (unknown origin)-mediated keto-flunisolide metabolite retention time by MS/MS analysis; conditions: recombinant enzyme; outline: as §1

Chain of Cytochrome P450 3A5 (P20815 whole entry): as the sequence (P20815 whole entry) above

SMILES: CCC(O)C1O[C@@H]2C[C@H]3[C@@H]4CCC5=CC(=O)C=C[C@]5(C)[C@H]4[C@@H](O)C[C@]3(C)[C@]2(C(=O)CO)O1 (stereo not given in full)
- Drug metabolism [1]: metabolite_detected
- Drug metabolism [2]: metabolite_detected
- Drug metabolism [3]: metabolite_detected

SMILES: CC1(C)O[C@@H]2C[C@H]3[C@@H]4C[C@@H](O)C5=CC(=O)C=C[C@]5(C)[C@@]4(F)[C@@H](O)C[C@]3(C)[C@]2(C(=O)C(=O)O)O1
- Retention_time [4]: 16.4 min
- Drug metabolism [5]: metabolite_detected

SMILES: CC1(C)O[C@@H]2C[C@H]3[C@@H]4CCC5=CC(=O)C=C[C@]5(C)[C@@]4(F)[C@@H](O)C[C@]3(C)[C@]2(C(=O)C(=O)O)O1
- Retention_time [9]: 23.7 min
- Drug metabolism [5]: metabolite_detected

SMILES: CC1(C)O[C@@H]2C[C@H]3[C@@H]4CCC5=CC(=O)C=C[C@]5(C)[C@@]4(F)[C@@H](O)C[C@]3(C)[C@]2(C(=O)O)O1
- Retention_time [10]: 18.9 min
- Drug metabolism [5]: metabolite_detected

SMILES: CC1(C)O[C@@H]2C[C@H]3[C@@H]4C=CC5=CC(=O)C=C[C@]5(C)[C@@]4(F)[C@@H](O)C[C@]3(C)[C@]2(C(=O)CO)O1
- Retention_time [11]: 19.1 min
- Drug metabolism [5]: metabolite_detected

SMILES: CCC(=O)O[C@]1(C(=O)O)[C@H](C)C[C@H]2[C@@H]3C[C@H](F)C4=CC(=O)C=C[C@]4(C)[C@@]3(F)[C@@H](O)C[C@@]21C
- Retention_time [12]: 19.7 min
- Drug metabolism [13]: metabolite_detected

SMILES: C[C@]12C=CC(=O)C=C1CC[C@@H]1[C@@H]2[C@@H](O)C[C@@]2(C)[C@H]1C[C@@H](O)[C@]2(O)C(=O)CO
- Drug metabolism [1]: metabolite_detected
- Drug metabolism [2]: metabolite_detected
- Drug metabolism [3]: metabolite_detected

SMILES: CCCC1O[C@@H]2C[C@H]3[C@@H]4C=CC5=CC(=O)C=C[C@]5(C)[C@H]4[C@@H](O)C[C@]3(C)[C@]2(C(=O)CO)O1 (stereo not given in full)
- Drug metabolism [1]: metabolite_detected
- Drug metabolism [2]: metabolite_detected
- Drug metabolism [3]: metabolite_detected

SMILES: CCCC1O[C@@H]2C[C@H]3[C@@H]4C[C@@H](O)C5=CC(=O)C=C[C@]5(C)[C@H]4[C@@H](O)C[C@]3(C)[C@]2(C(=O)CO)O1 (stereo not given in full)
- Drug metabolism [1]: metabolite_detected
- Drug metabolism [2]: metabolite_detected
- Drug metabolism [3]: metabolite_detected

SMILES: CCCC1O[C@@H]2C[C@H]3[C@@H]4CCC5=CC(=O)C=C[C@]5(C)[C@H]4[C@@H](O)C[C@]3(C)[C@]2(C(=O)CO)O1 (stereo not given in full) [BUDESONIDE]
- Drug metabolism [15]: metabolite_detected
- half-life at 1 µM [16]: 11 min
- half-life at 1 µM [17]: 40 min
- half-life at 1 µM [18]: 71 min
- Drug metabolism [19]: metabolite_detected
- Drug metabolism [20]: metabolite_not_detected
- Drug metabolism [21]: metabolite_detected
- Drug metabolism [22]: metabolite_detected

SMILES: CCC(=O)O[C@]1(C(=O)SCF)[C@H](C)C[C@H]2[C@@H]3C[C@H](F)C4=CC(=O)C=C[C@]4(C)[C@@]3(F)[C@@H](O)C[C@@]21C [FLUTICASONE PROPIONATE]
- half-life at 1 µM [16]: 0.86 min
- half-life at 1 µM [17]: 16 min
- half-life at 1 µM [18]: 58 min

Next, values leading:

- Retention_time [6]: 20.6 min
- Drug metabolism [7]: metabolite_detected
SMILES: CC1(C)O[C@@H]2C[C@H]3[C@@H]4C=C(F)C5=CC(=O)C=C[C@]5(C)[C@H]4[C@@H](O)C[C@]3(C)[C@]2(C(=O)CO)O1

- Drug metabolism [7]: metabolite_detected
SMILES: CC1(C)O[C@@H]2C[C@H]3[C@@H]4CC(=O)C5=CC(=O)C=C[C@]5(C)[C@H]4[C@@H](O)C[C@]3(C)[C@]2(C(=O)CO)O1

- Retention_time [8]: 23.1 min
- Drug metabolism [7]: metabolite_detected
SMILES: CC1(C)O[C@@H]2C[C@H]3[C@@H]4C[C@H](F)C5=CC(=O)C=C[C@]5(C)[C@H]4[C@@H](O)C[C@]3(C)[C@]2(C(=O)C(=O)O)O1

- Retention_time [14]: 14.9 min
- Drug metabolism [5]: metabolite_detected
SMILES: CC1(C)O[C@@H]2C[C@H]3[C@@H]4C[C@@H](O)C5=CC(=O)C=C[C@]5(C)[C@@]4(F)[C@@H](O)C[C@]3(C)[C@]2(C(=O)CO)O1

- half-life at 1 µM [16]: 16 min
- Retention_time [23]: 15.8 min
SMILES: CC1(C)O[C@@H]2C[C@H]3[C@@H]4C[C@H](F)C5=CC(=O)C=C[C@]5(C)[C@H]4[C@@H](O)C[C@]3(C)[C@]2(C(=O)CO)O1 [FLUNISOLIDE]

- half-life at 1 µM [16]: 12 min
- half-life at 1 µM [17]: 130 min
- half-life at 1 µM [18]: 213 min
SMILES: CC1(C)O[C@@H]2C[C@H]3[C@@H]4CCC5=CC(=O)C=C[C@]5(C)[C@@]4(F)[C@@H](O)C[C@]3(C)[C@]2(C(=O)CO)O1 [TRIAMCINOLONE ACETONIDE]

— ChEMBL document CHEMBL3525921, “Metabolic pathways of inhaled glucocorticoids by the CYP3A enzymes” (Drug Metab Dispos, 2013)
